Laboratory results: ChEMBL document CHEMBL2434850, “Synthesis and antibacterial activity of novel modified 5-O-mycaminose 14-membered ketolides” (2013)
In brackets after ≈: the same amount, converted by molar mass.

Legend:
Format in all cases: functional
[1] = test system: Staphylococcus aureus; assay: Antibacterial activity against methicillin-resistant Staphylococcus aureus ATCC 33591 by broth microdilution method
Summary of the method: (§1)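 MIC determined by broth microdilution following CLSI recommendations; strain is a methicillin-resistant S. aureus (MRSA).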

[2] = test system: Staphylococcus epidermidis; assay: Antibacterial activity against methicillin-resistant Staphylococcus epidermidis 09-3 by broth microdilution method
[3] = test system: Staphylococcus epidermidis; assay: Antibacterial activity against methicillin-sensitive Staphylococcus epidermidis 09-9 by broth microdilution method
Summary of the method: (§2)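 Value is the minimum inhibitory concentration (MIC), determined by broth microdilution following CLSI recommendations. Strains ATCC 29213, 15 and 09-06 are methicillin-sensitive S. aureus; ATCC 12228 and 09-9 are methicillin-sensitive S. epidermidis.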

[4] = test system: Staphylococcus aureus; assay: Antibacterial activity against methicillin-sensitive Staphylococcus aureus 09-6 by broth microdilution method; summary of the method: as §2
[5] = test system: Staphylococcus aureus; assay: Antibacterial activity against methicillin-sensitive Staphylococcus aureus ATCC 29213 by broth microdilution method; summary of the method: as §2
[6] = test system: Staphylococcus aureus; assay: Antibacterial activity against methicillin-resistant Staphylococcus aureus 09-13 by broth microdilution method; summary of the method: as §1
[7] = test system: Staphylococcus epidermidis; assay: Antibacterial activity against methicillin-sensitive Staphylococcus epidermidis ATCC 12228 by broth microdilution method; summary of the method: as §2
[8] = test system: Staphylococcus aureus; assay: Antibacterial activity against methicillin-sensitive Staphylococcus aureus 15 by broth microdilution method; summary of the method: as §2

Structure (SMILES) | MIC [1] [µg/mL] | MIC [2] [µg/mL] | MIC [3] [µg/mL] | MIC [4] [µg/mL] | MIC [5] [µg/mL] | MIC [6] [µg/mL] | MIC [7] [µg/mL] | MIC [8] [µg/mL]
CC[C@H]1OC(=O)[C@H](C)C(=O)[C@H](C)[C@@H](O[C@@H]2O[C@H](C)[C@@H](OC(=O)NCCc3ccccc3)[C@H](N(C)C)[C@H]2O)[C@@](C)(OC)C[C@@H](C)/C(=N\O)[C@H](C)[C@H]2OC(=O)O[C@@]21C | > 32 | > 32 | 2 (≈ 2.53 µM) | 1 (≈ 1.26 µM) | 1 (≈ 1.26 µM) | > 32 | 0.5 (≈ 0.631 µM) | 1 (≈ 1.26 µM)
CC[C@H]1OC(=O)[C@H](C)C(=O)[C@H](C)[C@@H](O[C@@H]2O[C@H](C)[C@@H](OC(=O)NCCc3ccccc3)[C@H](N(C)C)[C@H]2O)[C@@](C)(OC)C[C@@H](C)/C(=N\OC(=O)NCCc2ccccc2)[C@H](C)[C@H]2OC(=O)O[C@@]21C | > 32 | > 32 | > 32 | > 32 | > 32 | > 32 | > 32 | > 32
CC[C@H]1OC(=O)[C@H](C)C(=O)[C@H](C)[C@@H](O[C@@H]2O[C@H](C)[C@@H](OC(=O)Nc3ccc(C(F)(F)F)cc3)[C@H](N(C)C)[C@H]2O)[C@@](C)(OC)C[C@@H](C)/C(=N\O)[C@H](C)[C@H]2OC(=O)O[C@@]21C | > 32 | > 32 | > 32 | > 32 | > 32 | > 32 | 32 (≈ 38.5 µM) | > 32
CC[C@H]1OC(=O)[C@H](C)C(=O)[C@H](C)[C@@H](O[C@@H]2O[C@H](C)[C@@H](OC(=O)NC3CCCCC3)[C@H](N(C)C)[C@H]2O)[C@@](C)(OC)C[C@@H](C)/C(=N\OC(=O)NC2CCCCC2)[C@H](C)[C@H]2OC(=O)O[C@@]21C | > 32 | > 32 | > 32 | > 32 | 32 (≈ 35.8 µM) | > 32 | 32 (≈ 35.8 µM) | > 32
CCCCCNC(=O)O/N=C1\[C@H](C)C[C@](C)(OC)[C@H](O[C@@H]2O[C@H](C)[C@@H](OC(=O)NCCCCC)[C@H](N(C)C)[C@H]2O)[C@@H](C)C(=O)[C@@H](C)C(=O)O[C@H](CC)[C@@]2(C)OC(=O)O[C@@H]2[C@H]1C | > 64 | > 64 | > 64 | > 64 | > 64 | > 64 | > 64 | > 64
CC[C@H]1OC(=O)[C@H](C)C(=O)[C@H](C)[C@@H](O[C@@H]2O[C@H](C)[C@@H](OC(=O)NCCCl)[C@H](N(C)C)[C@H]2O)[C@@](C)(OC)C[C@@H](C)/C(=N\OC(=O)NCCCl)[C@H](C)[C@H]2OC(=O)O[C@@]21C | > 32 | > 32 | > 32 | > 32 | > 32 | > 32 | > 32 | > 32
CC[C@H]1OC(=O)[C@H](C)C(=O)[C@H](C)[C@@H](O[C@@H]2O[C@H](C)[C@@H](O)[C@H](N(C)C)[C@H]2O)[C@@](C)(OC)C[C@@H](C)/C(=N\O)[C@H](C)[C@H]2OC(=O)O[C@@]21C | > 64 | > 64 | 2 (≈ 3.1 µM) | 2 (≈ 3.1 µM) | 2 (≈ 3.1 µM) | > 64 | 2 (≈ 3.1 µM) | > 64
CC[C@H]1OC(=O)[C@H](C)[C@@H](O[C@H]2C[C@@](C)(OC)[C@@H](O)[C@H](C)O2)[C@H](C)[C@@H](O[C@@H]2O[C@H](C)C[C@H](N(C)C)[C@H]2O)[C@](C)(OC)C[C@@H](C)C(=O)[C@H](C)[C@@H](O)[C@]1(C)O [CLARITHROMYCIN] | > 64 | > 64 | 4 (≈ 5.35 µM) | 0.06 (≈ 0.0802 µM) | 0.06 (≈ 0.0802 µM) | > 64 | 0.06 (≈ 0.0802 µM) | 0.5 (≈ 0.668 µM)
CC[C@H]1OC(=O)[C@H](C)C(=O)[C@H](C)[C@@H](O[C@@H]2O[C@H](C)C[C@H](N(C)C)[C@H]2O)[C@](C)(OC)C[C@@H](C)C(=O)[C@H](C)[C@H]2N(CCCCn3cnc(-c4cccnc4)c3)C(=O)O[C@]12C [TELITHROMYCIN] | > 32 | 32 (≈ 39.4 µM) | 0.06 (≈ 0.0739 µM) | 0.5 (≈ 0.616 µM) | 0.5 (≈ 0.616 µM) | > 32 | 0.06 (≈ 0.0739 µM) | 2 (≈ 2.46 µM)
